For data set [1], the system named is Mus musculus. Kind of data set: Prodrug activation in BALB/c mouse assessed as 3-(tert-butyl)-1-cyclohexyl-1-(6-((2R,3R,4R,5S)-3,4,5-trihydroxy-2-(hydroxymethyl)piperidin-1-yl)hexyl)urea Tmax at 5 mg/kg, iv as bolus administration by LC-MS/MS analysis. The data set is classed as organism-based. As to conditions: in vivo. An outline of the steps:
(§1)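 Male BALB/c mice dosed with the prodrugs or the parent orally (25 or 100 mg/kg) or intravenously (5 mg/kg). The parent compound was quantified in plasma and PK parameters were derived from it. The first sampling point was 5 min post-dose, and prodrugs were tracked up to 4 h.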

For data set [2], the system named is Mus musculus. Kind of data set: Prodrug activation in BALB/c mouse assessed as 3-(tert-butyl)-1-cyclohexyl-1-(6-((2R,3R,4R,5S)-3,4,5-trihydroxy-2-(hydroxymethyl)piperidin-1-yl)hexyl)urea half life at 5 mg/kg, iv as bolus administration by LC-MS/MS analysis. The data set is classed as organism-based. As to conditions: in vivo. The gist of the method:
as §1

Data set [3] can be described thus: Metabolic stability in human plasma assessed as parent compound remaining at 5 uM measured after 2 hrs by LC-MS/MS analysis. The data set is classed as ADME, cell-free. As to conditions: read-out: Stability. The gist of the method:
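Compounds incubated in human or mouse plasma for 2 h. Percent remaining and percent conversion to the parent were determined.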

In data set [4] the test system is Mus musculus. Kind of data set: Prodrug activation in BALB/c mouse assessed as 3-(tert-butyl)-1-cyclohexyl-1-(6-((2R,3R,4R,5S)-3,4,5-trihydroxy-2-(hydroxymethyl)piperidin-1-yl)hexyl)urea Cmax at 25 mg/kg, po administered as single dose by LC-MS/MS analysis. The data set is classed as organism-based. Set-up: dose 25 mg/kg, route oral. As to conditions: in vivo. An outline of the steps: as §1

The nature of data set [5]: Stability in simulated gastric fluid assessed as parent compound remaining at 5 uM measured after 4 hrs by LC-MS/MS analysis. An outline of the steps:
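Chemical stability assessed by incubation in simulated gastric fluid and simulated intestinal fluid; percent of compound remaining was measured.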

In data set [6] the test system is Mus musculus. Briefly: Prodrug activation in po dosed BALB/c mouse assessed as 3-(tert-butyl)-1-cyclohexyl-1-(6-((2R,3R,4R,5S)-3,4,5-trihydroxy-2-(hydroxymethyl)piperidin-1-yl)hexyl)urea formation measured after 5 mins by LC-MS/MS analysis. The data set is classed as organism-based. To be noted: in vivo. The gist of the method: as §1
The nature of data set [7]: Prodrug activation in mouse intestinal S9 fraction assessed as 3-(tert-butyl)-1-cyclohexyl-1-(6-((2R,3R,4R,5S)-3,4,5-trihydroxy-2-(hydroxymethyl)piperidin-1-yl)hexyl)urea formation by measuring prodrug remaining at 200 uM measured after 1 hr in presence or absence of NADPH by LC-MS/MS analysis. Further details: species or system Intestine. To be noted: s9, 1 h. The gist of the method:
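Compounds incubated with intestinal S9 fraction for 1 h. Percent prodrug remaining and percent conversion to the parent were measured.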

Data set [8] deals with Mus musculus. Kind of data set: Prodrug activation in BALB/c mouse assessed as 3-(tert-butyl)-1-cyclohexyl-1-(6-((2R,3R,4R,5S)-3,4,5-trihydroxy-2-(hydroxymethyl)piperidin-1-yl)hexyl)urea AUC(0 to infinity) at 5 mg/kg, iv as bolus administration by LC-MS/MS analysis. As to conditions: in vivo. Further details: dose 5 mg/kg, route intravenous, time infinity. The data set is classed as organism-based.

Data set [9] relates to Mus musculus. Briefly: Prodrug activation in po dosed BALB/c mouse assessed as 3-(tert-butyl)-1-cyclohexyl-1-(6-((2R,3R,4R,5S)-3,4,5-trihydroxy-2-(hydroxymethyl)piperidin-1-yl)hexyl)urea formation measured up to 4 hrs by LC-MS/MS analysis. To be noted: in vivo. The data set is classed as organism-based. The gist of the method: as §1
For data set [10], the system named is Mus musculus. Kind of data set: Prodrug activation in BALB/c mouse assessed as 3-(tert-butyl)-1-cyclohexyl-1-(6-((2R,3R,4R,5S)-3,4,5-trihydroxy-2-(hydroxymethyl)piperidin-1-yl)hexyl)urea formation at 100 mg/kg, po administered as single dose measured after 3 hrs by LC-MS/MS analysis. The data set is classed as organism-based. As to conditions: in vivo. The gist of the method: as §1

`CC(=O)OC[C@@H]1[C@@H](OC(C)=O)[C@H](OC(C)=O)[C@@H](OC(C)=O)CN1CCCCCCN(C(=O)NC(C)(C)C)C1CCCCC1`: the Tmax in the data set on Mus musculus [1] is 15 min. The t1/2 in the data set on Mus musculus [2] is 66.6 min. In [3], the remaining at 2 h, 5 µM was 84%. The peak concentration (Cmax) in the data set with Mus musculus [4] is 375 ng/mL. Further, the values for the Stability in data set [5] and in data set [7] were 94% and less than 50%, respectively. For the same compound, the Drug metabolism entry with Mus musculus [6] is listed as “Metabolite_Detected”. The AUC with Mus musculus [8] came out at 368 ng·mL·h.
Take `CC(C)C(=O)OC[C@@H]1[C@@H](OC(=O)C(C)C)[C@H](OC(=O)C(C)C)[C@@H](OC(=O)C(C)C)CN1CCCCCCN(C(=O)NC(C)(C)C)C1CCCCC1`: in the data set on Mus musculus [1], the Tmax amounted to 4.98 min. For the same compound, in the data set with Mus musculus [2], the t1/2 amounted to 75 min. Further, the remaining at 2 h, 5 µM in data set [3] amounted to 100%. Moreover, the Cmax in the data set on Mus musculus [4] was 104 ng/mL. For the same compound, the Stability in [5] was 108%; in [7], less than 50%. Also, in the data set on Mus musculus [9], the Drug metabolism result was “Metabolite_Notdetected”. In the data set on Mus musculus [8], the AUC came to 569 ng·mL·h.
Consider `CCCC(=O)OC[C@@H]1[C@@H](OC(=O)CCC)[C@H](OC(=O)CCC)[C@@H](OC(=O)CCC)CN1CCCCCCN(C(=O)NC(C)(C)C)C1CCCCC1`, for which, in the data set with Mus musculus [1], the Tmax amounted to 4.98 min. In addition, the t1/2 in the data set with Mus musculus [2] was determined as 50.4 min. In data set [3], the remaining at 2 h, 5 µM is 106%. In addition, the Cmax with Mus musculus [4] was 319 ng/mL. The Stability is 89% in [5] and less than 50% in data set [7]. Moreover, the Drug metabolism entry with Mus musculus [6] is “Metabolite_Detected”; in the data set with Mus musculus [10], more than 1 µM. Also, the AUC with Mus musculus [8] worked out at 2288 ng·mL·h.

The values above are taken from ChEMBL document CHEMBL4041548, “Ester Prodrugs of IHVR-19029 with Enhanced Oral Exposure and Prevention of Gastrointestinal Glucosidase Interaction” (ACS Med Chem Lett, 2017).
